How the values were obtained:
A549 = assay: Concentration required to inhibit tumor growth in A549, human lung carcinoma (NSCLC) cell line; type: functional, cell-based
Method in brief: (§1)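 Cells grown in RPMI 1640 with 5% fetal calf serum, 5% NuSerum IV and 20 mM HEPES, seeded and allowed to adhere overnight. Compound dissolved in RPMI-1640 plus HEPES and tested over a 5 log range (10 concentrations) for 72 h. Read-out by sulforhodamine B assay. Median-effect dose derived by nonlinear regression of the concentration-effect curve.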

HT-29 = assay: Concentration required to inhibit tumor growth in HT29, human colon adenocarcinoma cell line; type: functional, cell-based; settings: Homo sapiens, HT-29; method in brief: as §1
[1] = Percent increase in life span of dying mice tested in vivo at 47 mg/kg against ip implanted LOX amelanotic melanoma in mice (60-day survivors); type: functional; settings: Mus musculus, 1440 h, route intraperitoneal
Method in brief: (§2)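 Female CD2F1 mice implanted ip with ascitic fluid carrying ca. 1.7×10^6 LOX amelanotic melanoma cells. Drug given ip on days 1, 5 and 9, starting 24 h after implant, dosed by exact body weight; solutions or suspensions made fresh daily. %ILS is from the median day of death of dying mice versus controls, excluding 60-day survivors.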

[2] = Percent increase in life span of dying mice tested in vivo at 94 mg/kg against ip implanted LOX amelanotic melanoma in mice (60-day survivors); type: functional; settings: Mus musculus, 1440 h, route intraperitoneal
Method in brief: (§3)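 Nude CD2F1 female mice were implanted ip with ascitic fluid containing ca. 1.7×10^6 LOX amelanotic melanoma cells. Drug was given ip on days 1, 5 and 9, starting 24 h after implantation, and dosed by exact body weight. Solutions or suspensions were made fresh daily in saline plus Tween 80. %ILS was calculated from the median day of death of dying mice versus controls, excluding 60-day survivors.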

[3] = Change in tumor cell population in ip implanted LOX amelanotic melanoma in mice after administration of compound at 94 mg/kg; type: functional, Mus musculus; settings: route intraperitoneal
Method in brief: (§4)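 Female CD2F1 mice were implanted ip with ascitic fluid holding ca. 1.7×10^6 LOX cells. Dosing was ip on days 1, 5 and 9, starting 24 h after implantation, by exact body weight, as a solution or suspension in saline plus Tween 80, freshly prepared daily. KE is the net log change in viable tumor cells from start to end of treatment. Bracketed KE assumes Poisson survival, with 60-day survivors tumor-free.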

[4] = Change in tumor cell population in ip implanted LOX amelanotic melanoma in mice after administration of compound at 188 mg/kg; type: functional, Mus musculus; settings: route intraperitoneal; method in brief: as §4
[5] = Change in tumor cell population in ip implanted LOX amelanotic melanoma in mice after administration of compound at 23.5 mg/kg; type: functional, Mus musculus; settings: route intraperitoneal; method in brief: as §4
[6] = Change in tumor cell population in ip implanted LOX amelanotic melanoma in mice after administration of compound at 47 mg/kg; type: functional, Mus musculus; settings: route intraperitoneal; method in brief: as §4
[7] = Percent increase in life span of dying mice tested in vivo at 23.5 mg/kg against ip implanted LOX amelanotic melanoma in mice (60-day survivors); type: functional; settings: Mus musculus, 1440 h, route intraperitoneal; method in brief: as §2
[8] = Percent increase in life span of dying mice tested in vivo at 188 mg/kg against ip implanted LOX amelanotic melanoma in mice (60-day survivors); type: functional; settings: Mus musculus, 1440 h, route intraperitoneal; method in brief: as §2
[9] = Concentration required to inhibit tumor growth in […], human breast adenocarcinoma cell line; type: functional; method in brief: as §1
P388 [10] = assay: Change in tumor cell population in ip implanted P388 Leukemia in mice after administration of compound at 23.5 mg/kg; type: functional, Mus musculus; settings: route intraperitoneal
Method in brief: (§5)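 Female Portage-CD2F1 mice were inoculated ip with ascitic fluid holding ca. 5.2×10^6 P388 cells. Dosing was ip on days 1-5, starting 24 h after inoculation, by average body weight, as a solution or suspension in saline plus Tween 80. KE is the net log change in viable tumor cell population from start to end of the treatment period.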

P388 [11] = assay: Change in tumor cell population in ip implanted P388 Leukemia in mice after administration of compound at 47 mg/kg; type: functional, Mus musculus; settings: route intraperitoneal
Method in brief: (§6)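 P388 leukemia: ascitic fluid with ca. 5.2×10^6 cells inoculated ip into Portage-CD₂F₁ female mice. Drug given ip on days 1-5, starting 24 h after inoculation, dosed by average body weight. Vehicle was saline plus Tween 80, as a solution or suspension. KE = net log change in viable tumor cells from start to end of treatment.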

P388 [12] = assay: Change in tumor cell population in ip implanted P388 Leukemia in mice after administration of compound at 94 mg/kg; type: functional, Mus musculus; settings: route intraperitoneal; method in brief: as §6
P388 [13] = assay: Percent increase in life span of dying mice tested in vivo at 23.5 mg/kg against ip implanted P388 Leukemia in mice; type: functional; settings: Mus musculus, route intraperitoneal
Method in brief: (§7)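 Portage-CD2F1 female mice inoculated ip with ascitic fluid carrying ca. 5.2×10^6 P388 leukemia cells. Drug given ip daily on days 1-5, starting 24 h after inoculation, dosed by average body weight. %ILS is from the median day of death of dying mice versus controls.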

P388 [14] = assay: Percent increase in life span of dying mice tested in vivo at 47 mg/kg against ip implanted P388 Leukemia in mice; type: functional; settings: Mus musculus, route intraperitoneal; method in brief: as §7
P388 [15] = assay: Percent increase in life span of dying mice tested in vivo at 94 mg/kg against ip implanted P388 Leukemia in mice; type: functional; settings: Mus musculus, route intraperitoneal
Method in brief: (§8)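 Portage-CD2F1 female mice were inoculated ip with ascitic fluid containing ca. 5.2×10^6 P388 leukemia cells. Drug was given ip daily on days 1-5, starting 24 h after inoculation, and dosed by average body weight. %ILS was calculated from the median day of death of dying mice versus controls.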

P388 [16] = assay: Change in tumor cell population in ip implanted P388 Leukemia in mice after administration of compound at 11.8 mg/kg; type: functional, Mus musculus; settings: route intraperitoneal; method in brief: as §5
P388 [17] = assay: Percent increase in life span of dying mice tested in vivo at 11.8 mg/kg against ip implanted P388 Leukemia in mice; type: functional; settings: Mus musculus, route intraperitoneal; method in brief: as §7
[18] = Concentration required to inhibit tumor growth in PSN-1, human pancreatic carcinoma cell line; type: functional
Method in brief: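 PSN-1 pancreatic carcinoma cells exposed to compound dissolved in RPMI-1640 plus HEPES at its maximum soluble concentration for 72 h. Read-out by sulforhodamine B colorimetric assay.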

L1210 (Mus musculus) = assay: Concentration required to inhibit tumor growth in L1210, murine lymphocytic leukemia cell line
[19] = Percent increase in life span of dying mice tested in vivo at 82 mg/kg against ip implanted LOX amelanotic melanoma in mice (60-day survivors); type: functional; settings: Mus musculus, 1440 h, route intraperitoneal; method in brief: as §3
[20] = Change in tumor cell population in ip implanted LOX amelanotic melanoma in mice after administration of compound at 164 mg/kg; type: functional, Mus musculus; settings: route intraperitoneal; method in brief: as §4
[21] = Change in tumor cell population in ip implanted LOX amelanotic melanoma in mice after administration of compound at 82 mg/kg; type: functional, Mus musculus; settings: route intraperitoneal; method in brief: as §4
[22] = Percent increase in life span of dying mice tested in vivo at 328 mg/kg against ip implanted LOX amelanotic melanoma in mice (60-day survivors); type: functional; settings: Mus musculus, 1440 h, route intraperitoneal; method in brief: as §2
[23] = Percent increase in life span of dying mice tested in vivo at 41 mg/kg against ip implanted LOX amelanotic melanoma in mice (60-day survivors); type: functional; settings: Mus musculus, 1440 h, route intraperitoneal; method in brief: as §2
[24] = Percent increase in life span of dying mice tested in vivo at 164 mg/kg against ip implanted LOX amelanotic melanoma in mice (60-day survivors); type: functional; settings: Mus musculus, 1440 h, route intraperitoneal; method in brief: as §2
Mus musculus = assay: Change in tumor cell population in ip implanted LOX amelanotic melanoma in mice after administration of compound at 328 mg/kg; toxic; type: functional, organism-based; set-up: dose 328 mg/kg; method in brief: as §4
[25] = Change in tumor cell population in ip implanted LOX amelanotic melanoma in mice after administration of compound at 41 mg/kg; type: functional, Mus musculus; settings: route intraperitoneal; method in brief: as §4
P388 [26] = assay: Change in tumor cell population in ip implanted P388 Leukemia in mice after administration of compound at 20.5 mg/kg; type: functional, Mus musculus; settings: route intraperitoneal; method in brief: as §5
P388 [27] = assay: Change in tumor cell population in ip implanted P388 Leukemia in mice after administration of compound at 41 mg/kg; type: functional, Mus musculus; settings: route intraperitoneal; method in brief: as §5
P388 [28] = assay: Change in tumor cell population in ip implanted P388 Leukemia in mice after administration of compound at 82 mg/kg; type: functional, Mus musculus; settings: route intraperitoneal; method in brief: as §6
P388 [29] = assay: Percent increase in life span of dying mice tested in vivo at 41 mg/kg against ip implanted P388 Leukemia in mice; type: functional; settings: Mus musculus, route intraperitoneal; method in brief: as §7
P388 [30] = assay: Percent increase in life span of dying mice tested in vivo at 82 mg/kg against ip implanted P388 Leukemia in mice; type: functional; settings: Mus musculus, route intraperitoneal; method in brief: as §8
P388 [31] = assay: Change in tumor cell population in ip implanted P388 Leukemia in mice after administration of compound at 164 mg/kg; type: functional, Mus musculus; settings: route intraperitoneal; method in brief: as §5
P388 [32] = assay: Percent increase in life span of dying mice tested in vivo at 164 mg/kg against ip implanted P388 Leukemia in mice; type: functional; settings: Mus musculus, route intraperitoneal; method in brief: as §7
P388 [33] = assay: Percent increase in life span of dying mice tested in vivo at 20.5 mg/kg against ip implanted P388 Leukemia in mice; type: functional; settings: Mus musculus, route intraperitoneal; method in brief: as §7

SMILES: CCCSc1nc(COC(=O)NC)c(COC(=O)NC)n1C
- IC50 (A549): 190 µM
- IC50 (HT-29): 108 µM
- ILS at 47 mg/kg [1]: 24%
- ILS at 94 mg/kg [2]: 22%
- KE [3]: 0.6
- KE [4]: -1.6
- KE [5]: 1.3
- KE [6]: 0.7
- ILS at 23.5 mg/kg [7]: 13%
- ILS at 188 mg/kg [8]: 76%
- IC50 [9]: 147 µM
- KE (P388 [10]): -0.1
- KE (P388 [11]): -1.5
- KE (P388 [12]): -3.3
- ILS at 23.5 mg/kg (P388 [13]): 40%
- ILS at 47 mg/kg (P388 [14]): 59%
- ILS at 94 mg/kg (P388 [15]): 84%
- KE (P388 [16]): -0.1
- ILS at 11.8 mg/kg (P388 [17]): 40%
- IC50 [18]: 115 µM
- IC50 (L1210 (Mus musculus)): 18 µM

SMILES: CNC(=O)OCc1nc(SSc2nc(COC(=O)NC)c(COC(=O)NC)n2C)n(C)c1COC(=O)NC
- ILS at 82 mg/kg [19]: -5%
- KE [20]: 1.8
- KE [21]: 1.8
- ILS at 328 mg/kg [22]: -69%
- ILS at 41 mg/kg [23]: 3%
- ILS at 164 mg/kg [24]: -5%
- KE (Mus musculus): Toxic
- KE [25]: 1.5
- KE (P388 [26]): 1.3
- KE (P388 [27]): 1.3
- KE (P388 [28]): 1.3
- ILS at 41 mg/kg (P388 [29]): 20%
- ILS at 82 mg/kg (P388 [30]): 17%
- KE (P388 [31]): 0.9
- ILS at 164 mg/kg (P388 [32]): 26%
- ILS at 20.5 mg/kg (P388 [33]): 17%
